Test results: ChEMBL document CHEMBL3632575, “Structure-Activity Relationships of the Peptide Kappa Opioid Receptor Antagonist Zyklophin” (J Med Chem, 2015)
The source made the active and inactive calls. The rule behind the calls is not given here.

Experiments:
Rattus norvegicus = species on record: Rattus norvegicus; experiment: Selectivity ratio, ratio of Ki for rat mu-opioid receptor to Ki for rat kappa-opioid receptor
[1] = target: Kappa-type opioid receptor (Rattus norvegicus, UniProt P34975); experiment: Displacement of [3H]diprenorphine from rat kappa-opioid receptor expressed in CHO cells after 90 mins by scintillation counter; type: cell-based
Sequence of Kappa-type opioid receptor (P34975 whole entry): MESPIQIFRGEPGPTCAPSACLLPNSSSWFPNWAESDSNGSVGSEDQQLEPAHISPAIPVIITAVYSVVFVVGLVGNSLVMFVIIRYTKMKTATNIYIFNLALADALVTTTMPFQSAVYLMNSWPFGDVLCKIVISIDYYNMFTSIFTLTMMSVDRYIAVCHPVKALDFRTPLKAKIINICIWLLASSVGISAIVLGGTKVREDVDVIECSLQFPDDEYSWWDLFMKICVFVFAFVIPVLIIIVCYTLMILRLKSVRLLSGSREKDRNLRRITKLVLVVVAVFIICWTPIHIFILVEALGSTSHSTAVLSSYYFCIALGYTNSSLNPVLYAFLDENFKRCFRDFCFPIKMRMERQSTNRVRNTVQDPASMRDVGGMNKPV
In short: (§1)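 Membranes from CHO cells stably expressing cloned rat KOR or MOR were incubated in triplicate with test peptide at 0.1 nM–10 µM for 90 min at 22 °C in 50 mM Tris, pH 7.4. […] Nonspecific binding was set with 10 µM unlabeled Dyn A(1-13)NH2 (KOR) or DAMGO (MOR). Ki is the mean ± S.E.M. of at least three independent experiments.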

[2] = target: Kappa-type opioid receptor (Rattus norvegicus) (UniProt P34975); experiment: Displacement of [3H]diprenorphine from rat kappa-opioid receptor expressed in CHO cells after 90 mins by scintillation counter relative to zyklophin; type: cell-based
Sequence of Kappa-type opioid receptor (Rattus norvegicus) (P34975 whole entry): as above

Mu-type opioid receptor = Mu-type opioid receptor (Rattus norvegicus, UniProt P33535); experiment: Displacement of [3H]DAMGO from rat mu-opioid receptor expressed in CHO cells after 90 mins by scintillation counter; type: cell-based; in short: as §1
Sequence of Mu-type opioid receptor (P33535 whole entry): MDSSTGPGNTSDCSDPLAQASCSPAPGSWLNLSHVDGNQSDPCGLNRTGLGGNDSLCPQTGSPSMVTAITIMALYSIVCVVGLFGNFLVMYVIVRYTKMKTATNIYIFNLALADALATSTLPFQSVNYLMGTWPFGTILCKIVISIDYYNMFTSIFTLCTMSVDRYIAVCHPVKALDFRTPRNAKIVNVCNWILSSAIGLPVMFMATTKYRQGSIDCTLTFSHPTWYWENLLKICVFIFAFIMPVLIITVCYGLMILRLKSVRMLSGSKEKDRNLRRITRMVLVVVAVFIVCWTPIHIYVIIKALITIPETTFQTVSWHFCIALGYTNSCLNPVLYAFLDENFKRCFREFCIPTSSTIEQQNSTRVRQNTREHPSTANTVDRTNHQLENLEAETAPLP

[3] = Retention time of the compound by RP-HPLC; type: physicochemical
In short: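 Analytical RP-HPLC on a C18 column (5 µ, 300 Å, 4.6 × 50 mm). System 1: 5–50% acetonitrile in water, both with 0.1% TFA, over 45 min at 1 mL/min. System 2: 15–60% methanol/0.1% TFA over 45 min at 1.0 mL/min. System 3: 1–21% acetonitrile against aqueous 0.09 M TEAP, pH 2.5, over 40 min.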

[4] = target: Kappa-type opioid receptor (Homo sapiens) (UniProt P41145); experiment: Agonist activity at kappa-opioid receptor (unknown origin) at 10 uM after 90 mins by [35S]GTPgammaS binding assay; type: functional
Sequence of Kappa-type opioid receptor (Homo sapiens) (P41145 whole entry): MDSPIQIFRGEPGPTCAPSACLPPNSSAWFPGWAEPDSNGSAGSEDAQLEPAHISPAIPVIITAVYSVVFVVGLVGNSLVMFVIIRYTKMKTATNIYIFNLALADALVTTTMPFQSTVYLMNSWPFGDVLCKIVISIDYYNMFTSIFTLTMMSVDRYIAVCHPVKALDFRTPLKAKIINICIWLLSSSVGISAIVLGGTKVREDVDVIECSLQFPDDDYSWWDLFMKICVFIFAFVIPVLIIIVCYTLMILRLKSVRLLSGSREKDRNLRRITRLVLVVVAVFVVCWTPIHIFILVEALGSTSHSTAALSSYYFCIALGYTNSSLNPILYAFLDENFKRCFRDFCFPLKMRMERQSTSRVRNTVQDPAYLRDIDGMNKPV
In short: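 KOR-containing membranes were incubated in duplicate with [35S]GTPγS (0.1–0.2 nM) and 10 µM peptide for 90 min at 22 °C in 50 mM HEPES, pH 7.4. Specific binding is total minus binding with 3 µM unlabeled GTPγS. Efficacy is expressed relative to the full agonist Dyn A(1-13)NH2, from at least two independent experiments.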

[5] = target: Kappa-type opioid receptor (Homo sapiens) (UniProt P41145); experiment: Antagonist activity at kappa-opioid receptor (unknown origin) assessed as inhibition of DynA(1-13)-induced [35S]-GTPgammaS binding after 90 mins; type: functional
In short: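 Antagonism was measured in a [35S]GTPγS (0.1–0.2 nM) binding assay on KOR membranes, run in duplicate for 90 min at 22 °C in 50 mM HEPES, pH 7.4, with Dyn A(1-13)NH2 as the stimulating agonist. Specific binding is total minus binding with 3 µM GTPγS. KB was derived by Schild analysis from shifts of the agonist concentration-response curve, averaged over 2–5 independent experiments, with 95% confidence intervals.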

Compound	Activity [4]	also measured
CC[C@H](C)[C@H](NC(=O)[C@H](CCCNC(=N)N)NC(=O)[C@H](CCCNC(=N)N)NC(=O)[C@@H](CC(N)=O)NC(=O)[C@H](Cc1ccccc1)NC(=O)CNC(=O)CNC(=O)[C@H](Cc1ccc(O)cc1)NCc1ccccc1)C(=O)N[C@@H](CCCNC(=N)N)C(=O)N1CCC[C@H]1C(=O)N[C@@H](CCCCN)C(N)=O	–	Ratio Ki (Rattus norvegicus): 6; Ki [1]: 0.412 µM; fold change (FC) [2]: 0.23; Ki (Mu-type opioid receptor): 2.44 µM
N=C(N)NCCC[C@@H]1NC(=O)[C@H](CCCNC(=N)N)NC(=O)[C@H](NC(=O)[C@H](Cc2ccccc2)NC(=O)CNC(=O)CNC(=O)[C@@H](Cc2ccc(O)cc2)NCc2ccccc2)CC(=O)NC[C@@H](C(=O)N[C@@H](CCCNC(=N)N)C(=O)N2CCC[C@H]2C(=O)N[C@@H](CCCCN)C(N)=O)NC1=O	–	Retention_time [3]: 17.3 min
N=C(N)NCCC[C@@H]1NC(=O)[C@H](CCCNC(=N)N)NC(=O)[C@H](NC(=O)[C@H](Cc2ccccc2)NC(=O)CNC(=O)CNC(=O)[C@H](Cc2ccc(O)cc2)NCCc2ccccc2)CC(=O)NC[C@@H](C(=O)N[C@@H](CCCNC(=N)N)C(=O)N2CCC[C@H]2C(=O)N[C@@H](CCCCN)C(N)=O)NC1=O	Active	–
C[C@H](NC(=O)[C@@H]1CNC(=O)C[C@@H](NC(=O)[C@H](Cc2ccccc2)NC(=O)CNC(=O)CNC(=O)[C@H](Cc2ccc(O)cc2)NCc2ccccc2)C(=O)N[C@@H](CCCNC(=N)N)C(=O)N[C@@H](CCCNC(=N)N)C(=O)N1)C(=O)N1CCC[C@H]1C(=O)N[C@@H](CCCCN)C(N)=O	inactive	–
N=C(N)NCCC[C@@H]1NC(=O)[C@H](CCCNC(=N)N)NC(=O)[C@H](NC(=O)[C@H](Cc2ccccc2)NC(=O)CNC(=O)CNC(=O)[C@H](Cc2ccc(O)cc2)NCc2ccccc2)CC(=O)NCCC[C@@H](C(=O)N[C@@H](CCCNC(=N)N)C(=O)N2CCC[C@H]2C(=O)N[C@@H](CCCCN)C(N)=O)NC1=O	Active	–
CN[C@@H](Cc1ccc(O)cc1)C(=O)NCC(=O)NCC(=O)N[C@@H](Cc1ccccc1)C(=O)N[C@@H]1CC(=O)NC[C@@H](C(=O)N[C@@H](CCCNC(=N)N)C(=O)N2CCC[C@H]2C(=O)N[C@@H](CCCCN)C(N)=O)NC(=O)[C@H](CCCNC(=N)N)NC(=O)[C@H](CCCNC(=N)N)NC1=O	Active	–
N=C(N)NCCC[C@@H]1NC(=O)[C@H](CCCNC(=N)N)NC(=O)[C@H](NC(=O)[C@H](Cc2ccccc2)NC(=O)CNC(=O)CNC(=O)[C@H](Cc2ccc(O)cc2)NCC2CC2)CC(=O)NC[C@@H](C(=O)N[C@@H](CCCNC(=N)N)C(=O)N2CCC[C@H]2C(=O)N[C@@H](CCCCN)C(N)=O)NC1=O	Active	–
C=CCN[C@@H](Cc1ccc(O)cc1)C(=O)NCC(=O)NCC(=O)N[C@@H](Cc1ccccc1)C(=O)N[C@@H]1CC(=O)NC[C@@H](C(=O)N[C@@H](CCCNC(=N)N)C(=O)N2CCC[C@H]2C(=O)N[C@@H](CCCCN)C(N)=O)NC(=O)[C@H](CCCNC(=N)N)NC(=O)[C@H](CCCNC(=N)N)NC1=O	Active	–
N=C(N)NCCC[C@@H]1NC(=O)[C@H](CCCNC(=N)N)NC(=O)[C@H](NC(=O)[C@H](Cc2ccccc2)NC(=O)CNC(=O)CNC(=O)[C@H](Cc2ccc(O)cc2)NC(=O)c2ccccc2)CC(=O)NC[C@@H](C(=O)N[C@@H](CCCNC(=N)N)C(=O)N2CCC[C@H]2C(=O)N[C@@H](CCCCN)C(N)=O)NC1=O	Active	–
C[C@@H]1NC(=O)[C@H](NC(=O)[C@H](Cc2ccccc2)NC(=O)CNC(=O)CNC(=O)[C@H](Cc2ccc(O)cc2)NCc2ccccc2)CC(=O)NC[C@@H](C(=O)N[C@@H](CCCNC(=N)N)C(=O)N2CCC[C@H]2C(=O)N[C@@H](CCCCN)C(N)=O)NC(=O)[C@H](CCCNC(=N)N)NC1=O	inactive	–
C[C@H](NC(=O)CNC(=O)CNC(=O)[C@H](Cc1ccc(O)cc1)NCc1ccccc1)C(=O)N[C@@H]1CC(=O)NC[C@@H](C(=O)N[C@@H](CCCNC(=N)N)C(=O)N2CCC[C@H]2C(=O)N[C@@H](CCCCN)C(N)=O)NC(=O)[C@H](CCCNC(=N)N)NC(=O)[C@H](CCCNC(=N)N)NC1=O	inactive	–
C[C@H](NCc1ccccc1)C(=O)NCC(=O)NCC(=O)N[C@@H](Cc1ccccc1)C(=O)N[C@@H]1CC(=O)NC[C@@H](C(=O)N[C@@H](CCCNC(=N)N)C(=O)N2CCC[C@H]2C(=O)N[C@@H](CCCCN)C(N)=O)NC(=O)[C@H](CCCNC(=N)N)NC(=O)[C@H](CCCNC(=N)N)NC1=O	inactive	–
CC1NC(=O)C[C@@H](NC(=O)[C@H](Cc2ccccc2)NC(=O)CNC(=O)CNC(=O)[C@H](Cc2ccc(O)cc2)NCc2ccccc2)C(=O)N[C@@H](CCCNC(=N)N)C(=O)N[C@@H](CCCNC(=N)N)C(=O)NC1C(=O)N[C@@H](CCCNC(=N)N)C(=O)N1CCC[C@H]1C(=O)N[C@@H](CCCCN)C(N)=O (some centres undefined)	Active	Ratio Ki (Rattus norvegicus): 8
C[C@@H]1NC(=O)[C@H](CCCNC(=N)N)NC(=O)[C@H](NC(=O)[C@H](Cc2ccccc2)NC(=O)CNC(=O)CNC(=O)[C@H](Cc2ccc(O)cc2)NCc2ccccc2)CC(=O)NCC(C(=O)N[C@@H](CCCNC(=N)N)C(=O)N2CCC[C@H]2C(=O)N[C@@H](CCCCN)C(N)=O)NC1=O (some centres undefined)	inactive	Activity [5]: inactive
